Test results taken from ChEMBL document CHEMBL3352517, “Anti-inflammatory ursane- and oleanane-type triterpenoids from Vitex negundo var. cannabifolia” (J Nat Prod, 2014).

What was measured:
RAW264.7 [1] = experiment: Anti-inflammatory activity in mouse RAW264.7 cells assessed as inhibition of lipopolysaccharide-induced nitric oxide production at 80 uM incubated for 24 hrs by Griess reagent based assay; type: functional; conditions: RAW264.7, 24 h
RAW264.7 [2] = experiment: (§1) Cytotoxicity against mouse RAW264.7 cells assessed as cell viability at 40 uM by MTT assay; type: cell-based; conditions: raw264.7, 40 µM
[3] = as §1; type: cell-based; conditions: RAW264.7 cells, read-out: Activity
RAW264.7 [4] = experiment: Anti-inflammatory activity in mouse RAW264.7 cells assessed as inhibition of lipopolysaccharide-induced nitric oxide production incubated for 24 hrs by Griess reagent based assay; type: functional, cell-based; conditions: RAW264.7, 24 h
In short: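 LPS-stimulated RAW 264.7 macrophages; NO production read by Griess assay; inhibition expressed as IC50 (μM).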

SMILES	inhibition at 80 µM (RAW264.7 [1]) [%]	Activity (RAW264.7 [2])	viability at 40 µM [3] [%]	IC50 (RAW264.7 [4]) [µM]
CC1(C)[C@@H]2C[C@@]3(CC[C@]4(C)[C@@H]5[C@@H]3[C@@H]1O[C@]5(O)C[C@@H]1[C@@]3(C)C[C@@H](O)[C@@H](O)C(C)(C)[C@@H]3CC[C@]14C)C(=O)O2	< 50	Non-toxic		
C[C@@H]1CC[C@]2(C(=O)O)CC[C@]3(C)C(=CC[C@@H]4[C@@]5(C)C[C@@H](O)[C@@H](O)C(C)(C)[C@@H]5CC[C@]43C)[C@@H]2[C@]1(C)O [EUSCAPHIC ACID]	< 50	Non-toxic		
CC1(C)CC[C@@]23CC[C@@]4(C)[C@]5(C)CC[C@H]6C(C)(C)[C@H](O)[C@H](O)C[C@]6(C)[C@H]5CC(=O)[C@]4(OC2=O)[C@@H]3C1			< 70	
C[C@H]1[C@H](C)CC[C@]2(C(=O)O)CC[C@]3(C)C(=CC[C@@H]4[C@@]5(C)CC[C@H](O)C(C)(C)[C@@H]5CC[C@]43C)[C@H]12 [URSOLIC ACID]			< 70	
C=C1CC[C@]2(C(=O)O)CC[C@]3(C)C(=CC[C@@H]4[C@@]5(C)C[C@@H](O)[C@@H](O)C(C)(C)[C@@H]5CC[C@]43C)[C@@H]2[C@H]1C		Non-toxic		26.1
O=c1c(O)c(-c2ccc(O)c(O)c2)oc2cc(O)cc(O)c12 [QUERCETIN]				16.6
C[C@H]1[C@H](C)CC[C@]2(C(=O)O)CC[C@]3(C)C(=CC[C@@H]4[C@@]5(C)C[C@@H](O)[C@H](O)C(C)(C)[C@@H]5CC[C@]43C)[C@H]12 [COROSOLIC ACID]			< 70	
CC1(C)CC[C@]2(C(=O)O)CC[C@]3(C)C(=CC[C@@H]4[C@@]5(C)C[C@@H](O)[C@@H](O)C(C)(C)[C@@H]5CC[C@]43C)[C@@H]2C1		Non-toxic		27.7
C[C@@H]1[C@@H]2C[C@@]3(CC[C@]4(C)[C@@H]5[C@@H]3[C@]1(C)O[C@]5(O)C[C@@H]1[C@@]3(C)C[C@@H](O)[C@@H](O)C(C)(C)[C@@H]3CC[C@]14C)C(=O)O2	< 50	Non-toxic		
C[C@H]1[C@H](C)CC[C@@]23CC[C@@]4(C)[C@]5(C)CC[C@H]6C(C)(C)[C@H](O)[C@H](O)C[C@]6(C)[C@H]5CC(=O)[C@]4(OC2=O)[C@H]13	< 50	Non-toxic		
CC1(C)CC[C@]2(C(=O)O)CC[C@]3(C)C(=CC[C@@H]4[C@@]5(C)C[C@@H](O)[C@@H](O)[C@](C)(CO)[C@@H]5CC[C@]43C)[C@@H]2C1		Non-toxic		40.5
C[C@@H]1CC[C@]2(C(=O)O)CC[C@]3(C)C(=CC[C@@H]4[C@@]5(C)C[C@@H](O)[C@H](O)C(C)(C)[C@@H]5CC[C@]43C)[C@@H]2[C@]1(C)O [TOMENTIC ACID]		Non-toxic		24.9
C[C@H]1[C@H](C)CC[C@]2(C(=O)O)CC[C@]3(C)C(=CC[C@@H]4[C@@]5(C)C[C@@H](O)[C@@H](O)C(C)(C)[C@@H]5CC[C@]43C)[C@H]12 [PYGENIC ACID A]			< 70	
CC1(C)[C@H](O)[C@H](O)C[C@]2(C)[C@H]3CC=C4[C@@H]5C[C@](C)(CO)CC[C@]5(C(=O)O)CC[C@@]4(C)[C@]3(C)CC[C@@H]12	< 50	Non-toxic		
C[C@H]1[C@H](C)CC[C@@]23CC[C@]4(C)[C@](OC2=O)([C@H](O)C[C@@H]2[C@@]5(C)C[C@@H](O)[C@@H](O)C(C)(C)[C@@H]5CC[C@]24C)[C@H]13		Non-toxic		34
